Results published in ChEMBL document CHEMBL1156262, “Substituted benzothiophene or benzofuran derivatives as a novel class of bone morphogenetic protein-2 up-regulators: synthesis, structure-activity relationships, and preventive bone loss efficacies in senescence accelerated mice (SAMP6) and ovariectomized rats” (J Med Chem, 2010).
The source made the active and inactive calls.

Legend:
Mus musculus [1] = assay: Induction of BMP2 expression in SAMP6 mouse bone marrow stroma at 30 mg/kg/day, po after 3 months by immunohistochemical analysis; assay type: functional, organism-based
Outline: (§1)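 SAMP6 mice, 5 months old, male and female, n = 5 per group (3 male, 2 female). Dosed by gavage with compound suspended in 0.5% methylcellulose daily for 3 months; the vehicle group received methylcellulose only. Proximal third of the left femur fixed in 4% neutral paraformaldehyde for 24 h, decalcified in 10% EDTA at 4 °C for 4 weeks, then frozen-sectioned at 5 μm. Stained with rabbit polyclonal anti-BMP-2 and an alkaline phosphatase secondary. BMP-2-positive area was taken as a percentage of bone tissue area, averaged over five fields below the epiphyseal plate.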

Mus musculus [2] = assay: Toxicity in SAMP6 mouse assessed as increase in body weight at 30 mg/kg/day, po after 3 months; assay type: organism-based; design: route oral; conditions: in vivo
Outline: (§2)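 SAMP6 mice, n = 5 per group, dosed orally at 30 mg/kg/day in 0.5% methylcellulose for 3 months. Heart, liver, spleen, lung and kidney harvested, weighed and examined histologically. Organ/body weight indexes, body weight, and 24 h water and food intake (g/g body weight) compared with vehicle controls.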

Rattus norvegicus [3] = assay: Induction of bone formation in ovariectomized rat assessed as increase in trabecular bone volume percentage at 15 mg/kg/day, po after 3 months; assay type: functional, organism-based; conditions: Trabecula
Outline: (§3)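 Female rats (205–235 g) randomized by body weight, n = 7 per group: sham, ovariectomized with vehicle, ovariectomized with raloxifene 5 mg/kg/day, and ovariectomized with compound at 7.5, 15 or 30 mg/kg/day. All dosing oral for 3 months. Undecalcified proximal tibia sections analysed by histomorphometry, with comparisons against the sham and ovariectomized groups.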

Rattus norvegicus [4] = assay: Induction of bone formation in ovariectomized rat assessed as increase in trabecular bone volume percentage at 30 mg/kg/day, po after 3 months; assay type: functional, organism-based; conditions: Trabecula; outline: as §3
Mus musculus [5] = assay: Induction of bone mineral density in SAMP6 mouse assessed as whole body BMD at 30 mg/kg/day, po measured after 2 months
Rattus norvegicus [6] = assay: Toxicity in rat assessed as pathological increase in body weight at 150 mg/kg/day, po after 3 months; assay type: organism-based; design: route oral; conditions: in vivo
Outline: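 Female rats (n = 7) were dosed orally once daily at 150 (mg/kg)/day for 3 months. Body weight, behaviour and fur were observed throughout. At the end, hearts, livers, spleens, lungs and kidneys were sectioned for histological examination of pathological changes.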

Mus musculus [7] = assay: Induction of BMP2 expression in SAMP6 mouse osteoblast at 10 mg/kg/day, po after 3 months by immunohistochemical analysis; assay type: functional, organism-based; outline: as §1
Rattus norvegicus [8] = assay: Induction of bone formation in ovariectomized rat assessed as decrease in trabecular resorption surface percentage at 15 mg/kg/day, po after 3 months; assay type: functional, organism-based; conditions: Trabecula; outline: as §3
Rattus norvegicus [9] = assay: Toxicity in rat assessed as pathological changes in heart at 150 mg/kg/day, po after 3 months by histomorphology; assay type: organism-based; design: route oral; conditions: in vivo
Outline: (§4)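 Rats, n = 7, given oral doses of 150 mg/kg/day for 3 months. Heart, liver, spleen, lung and kidney examined histologically for pathological change.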

Mus musculus [10] = assay: Toxicity in SAMP6 mouse assessed as change in 24 hrs food consumption at 30 mg/kg/day, po after 3 months; assay type: organism-based; design: route oral; conditions: in vivo; outline: as §2
[11] = Induction of BMP2 expression in mouse calcarial MC3T3-E1 cells stably transfected with mouse BMP2 promotor-luciferase assessed as upregulation rate at 4 uM; assay type: functional, cell-based
Outline: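 Reporter assay in murine calvarial MC3T3-E1 cells stably carrying the mouse BMP-2 promoter fused to firefly luciferase (pGL4BMP-2). Cells grown in DMEM with 10% heat-inactivated FBS at 37 °C and 5% CO2. Test compounds at 4.0 μM; lovastatin at 0.4 μM as positive control; 0.1% DMSO as negative control. Up-regulation rate = (RLU of test − RLU of negative control)/RLU of negative control × 100.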

Rattus norvegicus [12] = assay: Toxicity in rat assessed as pathological changes in liver at 150 mg/kg/day, po after 3 months by histomorphology; assay type: organism-based; design: route oral; conditions: in vivo; outline: as §4
Mus musculus [13] = assay: Induction of bone mineral density in SAMP6 mouse assessed as left hind leg BMD at 30 mg/kg/day, po measured after 3 months; assay type: functional
Outline: (§5)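 SAMP6 mice, 5 months old, n = 5 per group, given compound in 0.5% methylcellulose by gavage daily. Dual-energy X-ray absorptiometry under pentobarbital anaesthesia (50 mg/kg ip), animals prone, at 0, 4, 8 and 12 weeks of treatment. Regions of interest were whole body, spine and left hind leg.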

Mus musculus [14] = assay: Toxicity in SAMP6 mouse assessed as pathological changes in heart at 30 mg/kg/day, po after 3 months by histomorphology; assay type: organism-based; design: route oral; conditions: in vivo; outline: as §2
Rattus norvegicus [15] = assay: Prevention of bone loss in ovariectomized rat assessed as increase in number, thickness, area and connectivity of trabecula at 30 mg/kg/day, po after 3 months by histomorphometry Leica Qwin image analysis; assay type: functional, organism-based; outline: as §3
Rattus norvegicus [16] = assay: Toxicity in rat assessed as pathological changes in lung at 150 mg/kg/day, po after 3 months by histomorphology; assay type: organism-based; design: route oral; conditions: in vivo; outline: as §4
Mus musculus [17] = assay: Induction of bone mineral density in SAMP6 mouse assessed as whole body BMD at 10 mg/kg/day, po measured after 1 month; assay type: functional, organism-based; conditions: 30 mg/kg, in the assay text read “30 mg/kg/day” for “10 mg/kg/day”; outline: as §5
Mus musculus [18] = assay: Induction of BMP2 expression in SAMP6 mouse cartilage cells at 30 mg/kg/day, po after 3 months by immunohistochemical analysis; assay type: functional, organism-based; outline: as §1
Mus musculus [19] = assay: Induction of bone formation in SAMP6 mouse right femora assessed as average osteoid width at 30 mg/kg/day, po measured after 3 months by bone histomorphometry; assay type: functional
Outline: (§6)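 SAMP6 mice, 5 months old, n = 5 per group (3 male, 2 female), randomized by initial BMD. Given compound in 0.5% methylcellulose by gavage daily for 3 months. Proximal third of the right femur fixed in 4% paraformaldehyde, cut as undecalcified sections, and scored by image analysis for histomorphometry.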

Rattus norvegicus [20] = assay: Toxicity in rat assessed as pathological changes in spleen at 150 mg/kg/day, po after 3 months by histomorphology; assay type: organism-based; design: route oral; conditions: in vivo; outline: as §4
Mus musculus [21] = assay: Toxicity in SAMP6 mouse assessed as pathological changes in liver at 30 mg/kg/day, po after 3 months by histomorphology; assay type: organism-based; design: route oral; conditions: in vivo; outline: as §2
Mus musculus [22] = assay: Induction of BMP2 expression in SAMP6 mouse osteoblast at 30 mg/kg/day, po after 3 months by immunohistochemical analysis; assay type: functional, organism-based; outline: as §1
Mus musculus [23] = assay: Induction of bone formation in SAMP6 mouse right femora assessed as trabecular resorption surface percentage at 30 mg/kg/day, po measured after 3 months by bone histomorphometry; assay type: functional, Trabecula; outline: as §6
Mus musculus [24] = assay: Toxicity in SAMP6 mouse assessed as pathological changes in spleen at 30 mg/kg/day, po after 3 months by histomorphology; assay type: organism-based; design: route oral; conditions: in vivo; outline: as §2
[25] = Toxicity in po dosed Kunming mouse assessed as mortality treated for 3 days measured after 17 days; assay type: organism-based; conditions: in vivo
Outline: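 Male and female Kunming mice (18-21 g), six per group (three males, three females), were dosed orally at 500 or 700 (mg/kg)/day for 3 days. They were closely watched for deaths over the 3 dosing days and the following 14 days (17 days in total).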

Rattus norvegicus [26] = assay: Induction of bone formation in ovariectomized rat assessed as decrease in trabecular resorption surface percentage at 7.5 mg/kg/day, po after 3 months; assay type: functional, organism-based; conditions: Trabecula; outline: as §3
Mus musculus [27] = assay: Toxicity in SAMP6 mouse assessed as change in 24 hrs water consumption at 30 mg/kg/day, po after 3 months; assay type: organism-based; design: route oral; conditions: in vivo; outline: as §2

CC(=O)c1cc2ccccc2s1
inactive: Activity (Mus musculus [18])
Non-toxic: Activity (Mus musculus [2]) | Activity (Rattus norvegicus [6]) | Activity (Rattus norvegicus [9]) | Activity (Mus musculus [10]) | Activity (Rattus norvegicus [12]) | Activity (Mus musculus [14]) | Activity (Rattus norvegicus [16]) | Activity (Rattus norvegicus [20]) | Activity (Mus musculus [21]) | Activity (Mus musculus [24]) | Activity (Mus musculus [27])
active: Activity (Mus musculus [1]) | Activity (Rattus norvegicus [3]) | Activity (Rattus norvegicus [4]) | Activity (Mus musculus [5]) | Activity (Mus musculus [7]) | Activity (Rattus norvegicus [8]) | Activity (Rattus norvegicus [15]) | Activity (Mus musculus [17]) | Activity (Mus musculus [22]) | Activity (Rattus norvegicus [26])
> 5000 mg/kg: LD50 at 408 h [25]
5.55 µm: Activity (Mus musculus [19])
35.6%: Activity [11]
7.09%: Activity (Mus musculus [23])
0.05 g/cm2: Activity (Mus musculus [13])
